Tests used:
Rattus norvegicus [1] = assay: Inhibition of d-amphetamine-induced increase shock avoidance response in Sprague-Dawley rat at 70 mg/kg, sc on day 4, drug administered prior to 2 mg/kg d-amphetamine challenge on 1,2,4 and 7th day relative to control; assay type: functional; set-up: scale not given: the % may be the effect or the level left
In short: (§1)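 Rats were pretreated sc with 0.1 mmol of the dihydrochloride 1, 2, 4 or 7 days before 2 mg/kg d-amphetamine sulfate, in groups of five. Each was placed in a shuttle box 30 min after amphetamine and ran one session. Light and tone came on a variable interval 60-s schedule, with shock 5 s later; a trial ended without response 30 s after shock onset. Avoidances over 50 trials were scored as % of an amphetamine-only control group.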

Rattus norvegicus [2] = assay: Inhibition of d-amphetamine-induced increase shock avoidance response in Sprague-Dawley rat at 70 mg/kg, sc on day 1, drug administered prior to 2 mg/kg d-amphetamine challenge on 1,2,4 and 7th day relative to control; assay type: functional; set-up: scale not given: the % may be the effect or the level left; in short: as §1
Rattus norvegicus [3] = assay: Toxicity in Sprague-Dawley rat assessed as shock avoidance response at 70 mg/kg, sc on day 2 relative to d-amphetamine; assay type: organism-based; set-up: dose 70 mg/kg, route subcutaneous; details: in vivo
Rattus norvegicus [4] = assay: Toxicity in Sprague-Dawley rat assessed as sedation effect at 70 mg/kg, sc for 2 days; assay type: organism-based; set-up: dose 70 mg/kg, route subcutaneous; details: in vivo, 48 h
Rattus norvegicus [5] = assay: Toxicity in Sprague-Dawley rat assessed as spontaneous locomotor activity at 70 mg/kg, sc on day 1 relative to control; assay type: organism-based; set-up: dose 70 mg/kg, route subcutaneous; details: in vivo
Rattus norvegicus [6] = assay: Inhibition of d-amphetamine-induced increase spontaneous locomotor activity in Sprague-Dawley rat at 70 mg/kg, sc on day 1, drug administered prior to 2 mg/kg d-amphetamine challenge on 1,2,4 and 7th day relative to control; assay type: functional; set-up: scale not given: the % may be the effect or the level left
In short: (§2)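 After the initial drug injections, with a sesame oil vehicle group as control, rats got 2 mg/kg d-amphetamine in saline on days 1, 2, 4 and 7. Motor activity was recorded with an electronic motility meter for 30 min immediately after each amphetamine dose, at the same time of day. Counts are expressed as % of the vehicle control group.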

Rattus norvegicus [7] = assay: Inhibition of d-amphetamine-induced increase shock avoidance response in Sprague-Dawley rat at 70 mg/kg, sc on day 7, drug administered prior to 2 mg/kg d-amphetamine challenge on 1,2,4 and 7th day relative to control; assay type: functional; set-up: scale not given: the % may be the effect or the level left; in short: as §1
Rattus norvegicus [8] = assay: Inhibition of d-amphetamine-induced increase spontaneous locomotor activity in Sprague-Dawley rat at 70 mg/kg, sc on day 2, drug administered prior to 2 mg/kg d-amphetamine challenge on 1,2,4 and 7th day relative to control; assay type: functional; set-up: scale not given: the % may be the effect or the level left; in short: as §2
Rattus norvegicus [9] = assay: Inhibition of d-amphetamine-induced increase spontaneous locomotor activity in Sprague-Dawley rat at 70 mg/kg, sc on day 7, drug administered prior to 2 mg/kg d-amphetamine challenge on 1,2,4 and 7th day relative to control; assay type: functional; set-up: scale not given: the % may be the effect or the level left; in short: as §2
Rattus norvegicus [10] = assay: Toxicity in Sprague-Dawley rat assessed as shock avoidance response at 70 mg/kg, sc on day 7 relative to d-amphetamine; assay type: organism-based; set-up: dose 70 mg/kg, route subcutaneous; details: in vivo
Rattus norvegicus [11] = assay: Toxicity in Sprague-Dawley rat assessed as shock avoidance response at 70 mg/kg, sc on day 4 relative to d-amphetamine; assay type: organism-based; set-up: dose 70 mg/kg, route subcutaneous; details: in vivo
Rattus norvegicus [12] = assay: Toxicity in Sprague-Dawley rat assessed as spontaneous locomotor activity at 70 mg/kg, sc on day 7 relative to control; assay type: organism-based; set-up: dose 70 mg/kg, route subcutaneous; details: in vivo
Rattus norvegicus [13] = assay: Toxicity in Sprague-Dawley rat assessed as spontaneous locomotor activity at 70 mg/kg, sc on day 2 relative to control; assay type: organism-based; set-up: dose 70 mg/kg, route subcutaneous; details: in vivo
Rattus norvegicus [14] = assay: Inhibition of d-amphetamine-induced increase spontaneous locomotor activity in Sprague-Dawley rat at 70 mg/kg, sc on day 4, drug administered prior to 2 mg/kg d-amphetamine challenge on 1,2,4 and 7th day relative to control; assay type: functional; set-up: scale not given: the % may be the effect or the level left; in short: as §2
Rattus norvegicus [15] = assay: Toxicity in Sprague-Dawley rat assessed as spontaneous locomotor activity at 70 mg/kg, sc on day 4 relative to control; assay type: organism-based; set-up: dose 70 mg/kg, route subcutaneous; details: in vivo
Rattus norvegicus [16] = assay: Toxicity in Sprague-Dawley rat assessed as shock avoidance response at 70 mg/kg, sc on day 1 relative to d-amphetamine; assay type: organism-based; set-up: dose 70 mg/kg, route subcutaneous; details: in vivo
Rattus norvegicus [17] = assay: Inhibition of d-amphetamine-induced increase shock avoidance response in Sprague-Dawley rat at 70 mg/kg, sc on day 2, drug administered prior to 2 mg/kg d-amphetamine challenge on 1,2,4 and 7th day relative to control; assay type: functional; set-up: scale not given: the % may be the effect or the level left; in short: as §1

Cl.O=C(NC12CC3CC(CC(C3)C1)C2)OCCN1CCN(CCCN2c3ccccc3Sc3ccc(C(F)(F)F)cc32)CC1
Activity (Rattus norvegicus [1]): 61.8%
Activity (Rattus norvegicus [2]): 16.7%
Activity (Rattus norvegicus [3]): 82.2%
Activity (Rattus norvegicus [4]): Toxic
Activity (Rattus norvegicus [5]): 52.8%
Activity (Rattus norvegicus [6]): 55.7%
Activity (Rattus norvegicus [7]): 92.5%
Activity (Rattus norvegicus [8]): 51.9%
Activity (Rattus norvegicus [9]): 101.2%
Activity (Rattus norvegicus [10]): 72%
Activity (Rattus norvegicus [11]): 90.9%
Activity (Rattus norvegicus [12]): 26.6%
Activity (Rattus norvegicus [13]): 47.8%
Activity (Rattus norvegicus [14]): 71.2%
Activity (Rattus norvegicus [15]): 29.6%
Activity (Rattus norvegicus [16]): 71.5%
Activity (Rattus norvegicus [17]): 47%
